Results from ChEMBL document CHEMBL1770114, “Triamino pyrimidines and pyridines as histamine H(4) receptor modulators” (Bioorg Med Chem Lett, 2011).

Tests used:
Histamine H4 receptor [1] = molecular target: T1, Histamine H4 receptor (Homo sapiens, UniProt Q9H3N8); assay: Displacement of [3H]histamine from human histamine H4 receptor
Histamine H4 receptor [2] = molecular target: T1, Histamine H4 receptor; assay: Agonist activity at human histamine H4 receptor expressed in human SK-N-MC cells assessed as effect on forskolin-induced cAMP accumulation after 6 hrs; format: functional, cell-based
Procedure, shortened: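 SK-N-MC cells with CRE-driven β-galactosidase reporter. Compound added to medium for 10 min at room temperature, then forskolin (5 µM final), 6 h at 37 °C. Chlorophenol red β-D-galactopyranoside substrate read at A570. α set against histamine (full agonist) = 1.0.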

Histamine H4 receptor [3] = molecular target: T1, Histamine H4 receptor; assay: Antagonist activity at human histamine H4 receptor expressed in human SK-N-MC cells assessed as inhibition of forskolin-stimulated cAMP accumulation after 6 hrs; format: functional, cell-based; details: read-out: pA2 (converted)
Procedure, shortened: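 pA2 format on SK-N-MC cells carrying a CRE-controlled β-galactosidase reporter. Cells were preincubated with compound for 10 min, then with histamine agonist for 10 min, then forskolin was added, followed by 6 h at 37 °C. Lysis used phosphate/Mg/Mn buffer at pH 8 with Triton X-100 and β-mercaptoethanol. Chlorophenol red β-D-galactopyranoside turnover was read at 570 nm.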

Histamine H4 receptor [4] = molecular target: T1, Histamine H4 receptor; assay: Agonist activity at human histamine H4 receptor expressed in human SK-N-MC cells assessed as effect on forskolin-induced cAMP accumulation after 6 hrs relative to histamine; format: functional, cell-based
Procedure, shortened: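 SK-N-MC cells expressing human H4 receptor with a cAMP-responsive-element β-galactosidase reporter. Compound incubated 10 min at room temperature, then forskolin (5 µM final), then 6 h at 37 °C. Cells frozen overnight at -40 °C, lysed in phosphate buffer pH 8, chlorophenolred β-D-galactopyranoside substrate added, absorbance read at 570 nm. α calculated relative to histamine (full agonist) set as 1.0.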

T1 sequence (Q9H3N8 whole entry): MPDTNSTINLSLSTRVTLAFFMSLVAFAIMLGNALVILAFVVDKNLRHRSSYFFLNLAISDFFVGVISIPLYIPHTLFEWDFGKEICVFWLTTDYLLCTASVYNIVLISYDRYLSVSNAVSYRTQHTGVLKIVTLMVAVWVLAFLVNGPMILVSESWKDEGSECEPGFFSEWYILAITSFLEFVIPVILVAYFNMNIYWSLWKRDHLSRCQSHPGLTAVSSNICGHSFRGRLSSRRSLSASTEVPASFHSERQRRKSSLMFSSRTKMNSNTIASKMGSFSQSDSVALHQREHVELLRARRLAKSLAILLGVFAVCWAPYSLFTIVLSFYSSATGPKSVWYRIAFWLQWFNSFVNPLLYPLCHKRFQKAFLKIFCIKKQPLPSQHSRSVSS

Structure (SMILES) | Ki (Histamine H4 receptor [1]) | EC50 (Histamine H4 receptor [2]) | Kb (Histamine H4 receptor [3]) | Alpha max (Histamine H4 receptor [4])
CN[C@@H]1CCN(c2cc(N)nc(NCC(C)C)c2)C1 | 0.2 nM | > 10000 nM | 1.58 nM | 
CC(C)CNc1cc(N2CCN(C)CC2)nc(N)n1 | 2 nM | > 10000 nM | 1.26 nM | 
CN1CCN(c2cc(NCCO)nc(N)n2)CC1 | 25 nM |  |  | 
CN[C@@H]1CCN(c2cc(N3CCCC3)nc(N)n2)C1 | 36 nM | > 10000 nM | 7.94 nM | 
CC(C)CNc1nc(N)cc(N2CCN(C)CC2)n1 | 15 nM | 86 nM |  | 0.71
CC(C)N(C)c1cc(N2CCN(C)CC2)nc(N)n1 | 24 nM | > 10000 nM |  | 
Nc1nc(N2CCCC2)cc(N2CC3CCCNC3C2)n1 (racemic) | 40 nM |  |  | 
CN[C@H]1CCN(c2cc(N3CCCC3)nc(N)n2)C1 | 83 nM |  |  | 
CN1CCN(c2cc(N)nc(N3CCCC3)c2)CC1 | 100 nM | > 10000 nM | 20 nM | 
CN1CCN(c2cc(N3CCCC3)nc(N)n2)CC1 | 6 nM | > 10000 nM | 2 nM | 
CN[C@@H]1CCN(c2cc(NCc3ccccc3)nc(N)n2)C1 | 58 nM |  |  | 
CN[C@@H]1CCN(c2cc(N)nc(NCC(C)C)n2)C1 | 1 nM | > 10000 nM | 1.58 nM | 
CC(C)N(C)c1nc(N)cc(N2CCN(C)CC2)n1 | 853 nM |  |  | 
CC(C)Nc1cc(N2CCN(C)CC2)cc(N)n1 | 28 nM | 533 nM |  | 0.6
CN1CCN(c2cc(N)nc(N3CCCC3)n2)CC1 | 132 nM |  |  | 
CN[C@@H]1CCN(c2cc(N)nc(NC3CCCC3)n2)C1 | 6 nM | > 10000 nM | 12.6 nM | 
CN[C@@H]1CCN(c2cc(N)nc(NC(C)C)n2)C1 | 6 nM | > 10000 nM | 12.6 nM | 
CC(C)Nc1cc(N2CCN(C)CC2)nc(N)n1 | 3 nM | 12 nM |  | 0.57
CN[C@@H]1CCN(c2cc(N)nc(NCc3ccccc3)c2)C1 | 50 nM |  |  | 
CN1CCN(c2cc(N)nc(NC3CCCC3)n2)CC1 | 10 nM | 16 nM |  | 0.63
CN[C@@H]1CCN(c2cc(NC3CCCC3)nc(N)n2)C1 | 9 nM | > 10000 nM | 0.398 nM | 
CN[C@@H]1CCN(c2cc(N(C)C(C)C)nc(N)n2)C1 | 51 nM |  |  | 
CN[C@@H]1CCN(c2cc(N)nc(N(C)C(C)C)n2)C1 | 140 nM |  |  | 

Structure (SMILES) | Ki (Histamine H4 receptor [1]) | EC50 (Histamine H4 receptor [2]) | Kb (Histamine H4 receptor [3]) | Alpha max (Histamine H4 receptor [4])
CN1CCN(c2cc(N)nc(NC3CCCC3)c2)CC1 | 3 nM | 11 nM |  | 0.73
CN[C@@H]1CCN(c2cc(N)nc(N3CCCC3)n2)C1 | 127 nM |  |  | 
CN[C@@H]1CCN(c2cc(N)nc(N(C)C(C)C)c2)C1 | 29 nM |  |  | 
CN[C@@H]1CCN(c2cc(N)nc(NC(C)C)c2)C1 | 3 nM | > 10000 nM | 1.58 nM | 
CC(C)Nc1nc(N)cc(N2CCN(C)CC2)n1 | 162 nM |  |  | 
CC(C)N(C)c1cc(N2CCN(C)CC2)cc(N)n1 | 189 nM |  |  | 
Nc1nc(N2CCCC2)cc(N2CCNCC2)n1 | 8 nM | > 10000 nM |  | 
CN[C@@H]1CCN(c2cc(N)nc(NCc3ccccc3)n2)C1 | 69 nM |  |  | 
CN[C@@H]1CCN(c2cc(N)nc(N3CCCC3)c2)C1 | 77 nM | > 10000 nM | 15.8 nM | 
CN1CCN(c2cc(N)nc(NCc3ccccc3)c2)CC1 | 148 nM |  |  | 
CN1CCN(c2cc(NCc3ccccc3)nc(N)n2)CC1 | 20 nM |  |  | 
CN1CCN(c2cc(N)nc(NCc3ccccc3)n2)CC1 | 1080 nM |  |  | 
CC(C)CNc1cc(N2CCN(C)CC2)cc(N)n1 | 2 nM | 50 nM |  | 0.51
CN[C@@H]1CCN(c2cc(NCCO)nc(N)n2)C1 | 44 nM |  |  | 
CN1CCN(c2cc(N)nc(NCC(C)(C)C)c2)CC1 | 0.3 nM |  |  | 
CN1CCN(c2cc(NC3CCCC3)nc(N)n2)CC1 | 1 nM | 101 nM |  | 0.46
CN1CCN(c2cc(N)nc(NCCO)n2)CC1 | 1160 nM |  |  | 
CN[C@@H]1CCN(c2cc(N)nc(NC3CCCC3)c2)C1 | 0.9 nM | > 10000 nM |  | 
Nc1nc(N2CCCC2)cc(N2CC[C@@H](N)C2)n1 | 64 nM |  |  | 
CN[C@@H]1CCN(c2cc(NC(C)C)nc(N)n2)C1 | 3 nM | > 10000 nM | 10 nM | 
CN[C@@H]1CCN(c2cc(N)nc(NCC(C)(C)C)c2)C1 | 0.04 nM |  |  | 
CN[C@@H]1CCN(c2cc(N)nc(NCCO)n2)C1 | 255 nM |  |  | 
